Results from ChEMBL document CHEMBL3865830, “Multifunctional diamine AGE/ALE inhibitors with potential therapeutical properties against Alzheimer's disease” (Eur J Med Chem, 2016).
Activity calls are given as the source filed them. The rule behind the calls is not given here.

How the values were obtained:
[1] = Reactive carbonyl species trapping activity of compound assessed as MGO adduct formation at 10 mM preincubated for 24 hrs with MGO measured after 24 hrs by LCMS analysis; type: physicochemical; conditions: 10000 µM
[2] = Reactive carbonyl species trapping activity of compound assessed as MGO adduct formation at 10 mM preincubated for 24 hrs with MGO measured after 15 mins by LCMS analysis; type: physicochemical; conditions: 0.25 h, 10000 µM
[3] = Reactive carbonyl species trapping activity of compound assessed as MDA adduct formation at 10 mM preincubated for 24 hrs with MDA measured after 1 hr by LCMS analysis; type: physicochemical; conditions: 10000 µM
[4] = Antioxidant activity assessed as inhibition of AAPH-induced peroxyl radical generation measured as trolox equivalent at 10 uM preincubated for 30 mins followed by AAPH addition measured evey 60 secs for 60 cycles by ORAC-FL assay; type: functional; conditions: in the assay text read “90 secs” for “60 secs”
Outline: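 Fluorescein (12 nM) preincubated with compound (1-20 µM) or Trolox standard (1-50 µM) in D-PBS, at least 30 min at 37 °C. Reaction started with AAPH (30 mM). Fluorescence (ex 485/em 520 nm) read every 90 s for 60 cycles. Net AUC is converted to Trolox equivalents via the Trolox calibration line. Values are reported at 10 µM, from at least three independent experiments in triplicate.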

[5] = Metal chelating activity of compound assessed as compound-Cu2+ complex formation at 200 uM after 10 mins in presence of CuSO4.5H2O by complexometric indicator murexide based UV-Vis spectrophotometric analysis; type: physicochemical
Outline: (§1)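 Compound (0.02-2 mM) incubated with CuSO4 (120 µM) for 10 min at rt, in 10 mM hexamine/HCl with 10 mM KCl (pH 5.0), or in buffer/MeOH 75:25 for poorly soluble compounds. Murexide added, 1 min more. The A485/A520 ratio gives free Cu2+ from a CuSO4 calibration curve (0-125 µM). % chelation is taken by difference from the no-compound control; triplicates.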

[6] = organism: Rattus norvegicus; experiment: Cytotoxicity against rat […] PC12 cells assessed as reduction in cell viability at 10 to 100 uM after 24 hrs by WST8-based CCK8 assay; type: toxicity; conditions: pc-12, 24 h
Outline: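 PC12 Adh cells (rat pheochromocytoma-derived) grown in F-12K with 2.5% FBS, 15% horse serum and pen/strep at 37 °C, 5% CO2. Seeded at 5×10^3 cells/well; treated at 80% confluency with 10 or 100 µM for 24 h. 10% DMSO served as positive cytotoxicity control. CCK-8 added for 1 h at 37 °C, absorbance read at 450 nm. Viability given as % of untreated cells; at least three experiments in triplicate.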

[7] = Reactive carbonyl species trapping activity of compound assessed as MGO adduct formation at 10 mM preincubated for 24 hrs with MGO measured after 0.25 hrs by LCMS analysis; type: physicochemical; conditions: 10000 µM
[8] = Reactive carbonyl species trapping activity of compound assessed as MGO adduct formation at 10 mM preincubated for 24 hrs with MGO measured after 0.5 hrs by LCMS analysis; type: physicochemical; conditions: 10000 µM
[9] = Reactive carbonyl species trapping activity of compound assessed as MGO adduct formation at 10 mM preincubated for 24 hrs with MGO measured after 1 hr by LCMS analysis; type: physicochemical; conditions: 10000 µM
[10] = Reactive carbonyl species trapping activity of compound assessed as MGO adduct formation at 10 mM preincubated for 24 hrs with MGO measured after 5 hrs by LCMS analysis; type: physicochemical; conditions: 10000 µM
[11] = Reactive carbonyl species trapping activity of compound assessed as MDA adduct formation at 10 mM preincubated for 24 hrs with MDA measured after 0.25 hrs by LCMS analysis; type: physicochemical; conditions: 10000 µM
[12] = Reactive carbonyl species trapping activity of compound assessed as MDA adduct formation at 10 mM preincubated for 24 hrs with MDA measured after 0.5 hrs by LCMS analysis; type: physicochemical; conditions: 10000 µM
[13] = Reactive carbonyl species trapping activity of compound assessed as MDA adduct formation at 10 mM preincubated for 24 hrs with MDA measured after 5 hrs by LCMS analysis; type: physicochemical; conditions: 10000 µM
[14] = Reactive carbonyl species trapping activity of compound assessed as MDA adduct formation at 10 mM preincubated for 24 hrs with MDA measured after 24 hrs by LCMS analysis; type: physicochemical; conditions: 10000 µM
[15] = Metal chelating activity of compound assessed as compound-Cu2+ complex formation at 0.02 mM after 10 mins in presence of CuSO4.5H2O by complexometric indicator murexide based UV-Vis spectrophotometric analysis; type: physicochemical; conditions: 20 µM; outline: as §1
[16] = Metal chelating activity of compound assessed as compound-Cu2+ complex formation at 0.05 mM after 10 mins in presence of CuSO4.5H2O by complexometric indicator murexide based UV-Vis spectrophotometric analysis; type: physicochemical; conditions: 50 µM; outline: as §1
[17] = Metal chelating activity of compound assessed as compound-Cu2+ complex formation at 0.08 mM after 10 mins in presence of CuSO4.5H2O by complexometric indicator murexide based UV-Vis spectrophotometric analysis; type: physicochemical; conditions: 80 µM; outline: as §1
[18] = Metal chelating activity of compound assessed as compound-Cu2+ complex formation at 0.1 mM after 10 mins in presence of CuSO4.5H2O by complexometric indicator murexide based UV-Vis spectrophotometric analysis; type: physicochemical; conditions: 100 µM; outline: as §1
[19] = Metal chelating activity of compound assessed as compound-Cu2+ complex formation at 0.5 mM after 10 mins in presence of CuSO4.5H2O by complexometric indicator murexide based UV-Vis spectrophotometric analysis; type: physicochemical; conditions: 500 µM; outline: as §1
[20] = Metal chelating activity of compound assessed as compound-Cu2+ complex formation at 1 mM after 10 mins in presence of CuSO4.5H2O by complexometric indicator murexide based UV-Vis spectrophotometric analysis; type: physicochemical; conditions: 1000 µM; outline: as §1
[21] = Metal chelating activity of compound assessed as compound-Cu2+ complex formation at 2 mM after 10 mins in presence of CuSO4.5H2O by complexometric indicator murexide based UV-Vis spectrophotometric analysis; type: physicochemical; conditions: 2000 µM; outline: as §1
[22] = test system: PC-12; experiment: Neuroprotective activity against MGO-induced apoptosis in rat PC12 cells assessed as reduction DNA fragmentation at 100 uM preincubated for 1 hr followed by MGO addition after 24 hrs by ELISA; type: functional, cell-based
Outline: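 PC12 cells pretreated 1 h at 37 °C with compound (10 or 100 µM) in D-PBS, then exposed to MGO (2 mM) for 24 h. Lysates analysed by anti-histone/anti-DNA-peroxidase ELISA for cytoplasmic mono- and oligonucleosomes, with ABTS read-out at 405 nm. Cells without MGO were the control; MGO alone was the apoptosis standard.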

[23] = Reactive carbonyl species trapping activity of compound assessed as MDA adduct formation at 10 mM preincubated for 24 hrs measured after 15 mins by LCMS analysis; type: physicochemical; conditions: 0.25 h, 10000 µM

SMILES	Activity [1] [%]	Activity [2] [%]	Activity [3] [%]	Activity (umolequiv/umol) [4]	Activity [5] [%]	Activity [6]	Activity [7] [%]	Activity [8] [%]	Activity [9] [%]	Activity [10] [%]	Activity [11] [%]	Activity [12] [%]	Activity [13] [%]	Activity [14] [%]	Activity [15] [%]	Activity [16] [%]	Activity [17] [%]	Activity [18] [%]	Activity [19] [%]	Activity [20] [%]	other results
Cc1c(O)c(=O)ccn1CCC(=O)NCCCCC(N)CN.Cl.Cl (configuration not stated)	100	99	88	1.24	74.7	Non-Toxic	99	99	99	99	86	88	89	92	21.31	38.95	48.35	52.98	91.66	96	Activity [21]: 97.73%
Cl.Cl.NCC(N)CCCNC(=O)CCn1cccc(O)c1=O (configuration not stated)	98	97	7	1.03	59.96	Non-Toxic	97	100	98	99	0	4	75	86	12.16	24.84	35.49	40.8	73.21	76.43	Activity [21]: 76.75%
Cl.Cl.NCC(N)CCC(=O)NCCCn1cccc(O)c1=O (configuration not stated)	98	97	81	1.96	55.83	Non-Toxic	97	98	97	100	74	75	85	93	11.11	20.77	37.47	42.39	71.22	74.89	Activity [22]: Active; Activity [21]: 74.74%
Cl.Cl.NCC(N)CCC(=O)N1CCN(C(=O)c2cc(O)c(O)c(O)c2)CC1 (configuration not stated)	100	81	68	0.89	52.75	Non-Toxic	81	85	87	88	50	67	69	87	5.71	14	22.88	29.96	74.33	78.48	Activity [21]: 76.14%
Cc1c(O)c(=O)ccn1CCCNC(=O)CCC(N)CN.Cl.Cl (configuration not stated)	100	95	92	1.01	66.7	Non-Toxic	95	98	100	100	76	82	95	99	11.03	24.69	35.1	40.91	88.46	93.45	Activity [21]: 95.45%; Activity [23]: 76%
